Assay results as given in the M2OR odorant receptor database.
Residue numbers refer to the chain shown, from its start.

Key:
Details in all cases: stereoisomer not certain
OR4K13 (Homo sapiens) = biological target: T1, OR4K13 (Homo sapiens) (UniProt Q8NH42)
T1 sequence (whole entry): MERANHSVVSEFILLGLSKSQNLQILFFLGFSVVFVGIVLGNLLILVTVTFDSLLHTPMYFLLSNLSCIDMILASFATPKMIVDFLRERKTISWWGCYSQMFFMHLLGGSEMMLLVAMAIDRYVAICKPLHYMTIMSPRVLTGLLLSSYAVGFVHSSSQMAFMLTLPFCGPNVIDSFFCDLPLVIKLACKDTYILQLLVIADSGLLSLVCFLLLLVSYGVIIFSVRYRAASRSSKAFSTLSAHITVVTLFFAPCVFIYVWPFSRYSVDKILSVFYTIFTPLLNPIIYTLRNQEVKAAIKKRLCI
Summary of the method: (§1)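 Values were gathered from published papers (main text and supplementary material), with extra details requested from the original authors when needed, and checked for typos and inconsistencies. Each receptor–molecule pair is called responsive (active) if the original authors judged the measured signal statistically different from baseline, and non-responsive (inactive) otherwise. Assay methods varied by source, often transient mammalian cell-line luciferase assays. Recorded details include cell line, G-protein, co-transfected protein and tags.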

OR4K14 (Homo sapiens) = biological target: T2, OR4K14 (Homo sapiens) (UniProt Q8NGD5)
T2 sequence (whole entry): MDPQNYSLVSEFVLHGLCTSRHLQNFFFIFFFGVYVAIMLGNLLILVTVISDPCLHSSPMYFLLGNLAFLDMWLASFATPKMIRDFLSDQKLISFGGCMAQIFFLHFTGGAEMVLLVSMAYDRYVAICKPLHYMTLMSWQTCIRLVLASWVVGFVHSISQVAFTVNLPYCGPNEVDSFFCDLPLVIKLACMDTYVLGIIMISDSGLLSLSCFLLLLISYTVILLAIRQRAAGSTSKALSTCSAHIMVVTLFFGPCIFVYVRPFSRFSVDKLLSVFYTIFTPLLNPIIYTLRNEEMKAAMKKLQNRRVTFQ
Summary of the method: as §1

OR4K15 (Homo sapiens) = biological target: T3, OR4K15 (Homo sapiens) (UniProt Q8NH41)
T3 sequence (whole entry): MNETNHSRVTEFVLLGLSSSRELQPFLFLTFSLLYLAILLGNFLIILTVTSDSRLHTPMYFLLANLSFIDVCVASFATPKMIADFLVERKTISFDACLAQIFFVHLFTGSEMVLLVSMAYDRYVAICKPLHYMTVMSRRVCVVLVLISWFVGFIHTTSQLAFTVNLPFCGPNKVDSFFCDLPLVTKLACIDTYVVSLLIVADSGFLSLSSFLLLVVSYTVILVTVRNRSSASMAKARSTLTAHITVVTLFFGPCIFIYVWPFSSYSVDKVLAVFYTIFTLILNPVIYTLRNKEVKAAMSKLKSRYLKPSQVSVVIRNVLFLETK
Summary of the method: as §1

OR4K17 (Homo sapiens) = biological target: T4, OR4K17 (Homo sapiens) (UniProt Q8NGC6)
T4 sequence (whole entry): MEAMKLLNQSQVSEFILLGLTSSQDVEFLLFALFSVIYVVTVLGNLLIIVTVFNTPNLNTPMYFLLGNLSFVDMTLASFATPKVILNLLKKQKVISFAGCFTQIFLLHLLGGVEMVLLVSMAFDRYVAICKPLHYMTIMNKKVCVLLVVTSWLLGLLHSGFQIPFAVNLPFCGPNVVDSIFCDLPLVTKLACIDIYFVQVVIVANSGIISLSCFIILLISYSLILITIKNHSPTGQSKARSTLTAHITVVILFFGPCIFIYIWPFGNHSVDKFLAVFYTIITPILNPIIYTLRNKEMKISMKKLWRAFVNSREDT
Summary of the method: as §1

OR4K2 (Homo sapiens) = biological target: T5, OR4K2 (Homo sapiens) (UniProt Q8NGD2)
T5 sequence (whole entry): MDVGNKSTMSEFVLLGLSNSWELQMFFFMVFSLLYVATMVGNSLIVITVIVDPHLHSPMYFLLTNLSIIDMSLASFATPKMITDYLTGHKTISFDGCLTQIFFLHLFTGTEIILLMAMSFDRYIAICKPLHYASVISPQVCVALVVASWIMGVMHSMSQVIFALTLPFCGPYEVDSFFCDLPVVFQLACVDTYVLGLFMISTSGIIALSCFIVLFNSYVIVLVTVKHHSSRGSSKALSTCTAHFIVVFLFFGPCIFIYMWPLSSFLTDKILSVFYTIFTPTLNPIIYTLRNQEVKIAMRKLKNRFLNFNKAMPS
Summary of the method: as §1

OR4K5 (Homo sapiens) = biological target: T6, OR4K5 (Homo sapiens) (UniProt Q8NGD3)
T6 sequence (whole entry): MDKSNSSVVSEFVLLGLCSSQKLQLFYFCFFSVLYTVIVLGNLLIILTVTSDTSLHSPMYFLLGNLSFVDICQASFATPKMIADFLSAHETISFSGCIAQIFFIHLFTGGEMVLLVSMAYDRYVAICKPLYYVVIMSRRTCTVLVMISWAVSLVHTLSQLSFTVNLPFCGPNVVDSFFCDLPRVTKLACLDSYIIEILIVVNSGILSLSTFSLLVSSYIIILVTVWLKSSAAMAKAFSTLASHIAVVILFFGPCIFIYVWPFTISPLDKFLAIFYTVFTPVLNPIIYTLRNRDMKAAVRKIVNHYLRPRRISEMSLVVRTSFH
Summary of the method: as §1

OR4K3 (Homo sapiens) = OR4K3 (Homo sapiens) (UniProt Q96R72)
Summary of the method: as §1

OR4K1 R304H = test system: T7, OR4K1 R304H
T7 sequence (whole entry): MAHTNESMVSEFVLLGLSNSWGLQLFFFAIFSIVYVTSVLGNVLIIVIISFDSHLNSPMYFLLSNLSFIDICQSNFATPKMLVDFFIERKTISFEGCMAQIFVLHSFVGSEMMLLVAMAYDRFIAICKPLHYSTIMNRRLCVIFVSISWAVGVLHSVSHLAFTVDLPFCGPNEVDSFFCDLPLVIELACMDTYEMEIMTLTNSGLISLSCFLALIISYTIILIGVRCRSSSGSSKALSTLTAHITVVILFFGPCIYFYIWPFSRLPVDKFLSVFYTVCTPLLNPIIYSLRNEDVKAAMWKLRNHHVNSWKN
Summary of the method: as §1

OR4K2 = test system: T8, OR4K2
T8 sequence (whole entry): T5 sequence (whole entry) with N307I
Summary of the method: as §1

OR4KF = test system: T9, OR4KF
T9 sequence (whole entry): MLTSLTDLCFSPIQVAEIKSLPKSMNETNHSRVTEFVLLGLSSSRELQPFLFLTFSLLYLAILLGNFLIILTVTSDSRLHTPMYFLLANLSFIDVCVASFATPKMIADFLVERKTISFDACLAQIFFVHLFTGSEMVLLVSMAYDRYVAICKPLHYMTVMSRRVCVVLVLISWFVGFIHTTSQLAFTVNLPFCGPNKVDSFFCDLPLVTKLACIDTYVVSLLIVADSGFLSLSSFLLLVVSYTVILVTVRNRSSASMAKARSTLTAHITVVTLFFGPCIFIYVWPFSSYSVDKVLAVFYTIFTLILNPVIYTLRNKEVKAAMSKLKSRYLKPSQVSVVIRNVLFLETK
Summary of the method: as §1

Measured: odorant receptor agonist call

Chain of OR4K3 (Homo sapiens) (Q96R72 whole entry): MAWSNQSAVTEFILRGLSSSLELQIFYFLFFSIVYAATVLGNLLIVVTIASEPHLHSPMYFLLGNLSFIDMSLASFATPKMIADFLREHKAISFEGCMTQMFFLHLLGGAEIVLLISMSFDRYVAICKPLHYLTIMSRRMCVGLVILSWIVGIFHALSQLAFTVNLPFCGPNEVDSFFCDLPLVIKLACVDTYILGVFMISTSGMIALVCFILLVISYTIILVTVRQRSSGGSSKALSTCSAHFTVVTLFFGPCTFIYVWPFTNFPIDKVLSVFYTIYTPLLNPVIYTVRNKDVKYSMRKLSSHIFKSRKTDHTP

CCCCCC(=O)C(C)C(C)=O (stereo unspecified)
inactive: OR4K13 (Homo sapiens) | OR4K14 (Homo sapiens) | OR4K15 (Homo sapiens) | OR4K17 (Homo sapiens) | OR4K2 (Homo sapiens) | OR4K5 (Homo sapiens)

CC1CCCCCCCCCCCCC(=O)C1 (stereo unspecified)
not listed: OR4K1 R304H | OR4K2 | OR4KF
inactive: all other assays above

CCCCCC(S)C(C)CO (stereo unspecified)
inactive: OR4K13 (Homo sapiens) | OR4K14 (Homo sapiens) | OR4K15 (Homo sapiens) | OR4K17 (Homo sapiens) | OR4K2 (Homo sapiens) | OR4K5 (Homo sapiens)

CCC1OC(=O)C(O)=C1C (stereo unspecified)
not listed: OR4K15 (Homo sapiens) | OR4K17 (Homo sapiens) | OR4K3 (Homo sapiens)
inactive: all other assays above

CCCCCCC=CCCC=O
not listed: OR4K3 (Homo sapiens) | OR4KF
inactive: all other assays above

CCC(S)C(C)CO (stereo unspecified)
inactive: OR4K13 (Homo sapiens) | OR4K14 (Homo sapiens) | OR4K15 (Homo sapiens) | OR4K17 (Homo sapiens) | OR4K2 (Homo sapiens) | OR4K5 (Homo sapiens)

CC1=C(O)C(=O)OC1C (stereo unspecified)
not listed: OR4K15 (Homo sapiens) | OR4K17 (Homo sapiens) | OR4K3 (Homo sapiens)
inactive: all other assays above

CCCC(S)CCOC(C)=O (stereo unspecified)
not listed: OR4K15 (Homo sapiens) | OR4K17 (Homo sapiens) | OR4K3 (Homo sapiens)
inactive: all other assays above

CC1=NC(C)C(C)S1 (stereo unspecified)
not listed: OR4K15 (Homo sapiens) | OR4K17 (Homo sapiens) | OR4K3 (Homo sapiens)
inactive: all other assays above

CC1=C(O)C(=O)C(C)O1 (stereo unspecified)
not listed: OR4K15 (Homo sapiens) | OR4K17 (Homo sapiens) | OR4K3 (Homo sapiens)
inactive: all other assays above

CC(=O)c1c(C)c([N+](=O)[O-])c(C(C)(C)C)c([N+](=O)[O-])c1C
not listed: OR4K1 R304H | OR4K2 | OR4KF
inactive: all other assays above

Cc1cnc(C)c(C)n1
not listed: OR4K15 (Homo sapiens) | OR4K17 (Homo sapiens) | OR4K3 (Homo sapiens)
inactive: all other assays above

CCC1OC(C)=C(O)C1=O (stereo unspecified)
not listed: OR4K15 (Homo sapiens) | OR4K17 (Homo sapiens) | OR4K3 (Homo sapiens)
inactive: all other assays above

CCCCC(S)C(C)CO (stereo unspecified)
inactive: OR4K13 (Homo sapiens) | OR4K14 (Homo sapiens) | OR4K15 (Homo sapiens) | OR4K17 (Homo sapiens) | OR4K2 (Homo sapiens) | OR4K5 (Homo sapiens)

CC(CO)CS (stereo unspecified)
inactive: OR4K13 (Homo sapiens) | OR4K14 (Homo sapiens) | OR4K15 (Homo sapiens) | OR4K17 (Homo sapiens) | OR4K2 (Homo sapiens) | OR4K5 (Homo sapiens)
